Experimental data from different studies.
Each line is one published result; the experiments were not run side by side. In brackets after ≈: the same amount, converted by molar mass.

SMILES | organism | test | test system | setting | endpoint | value
COC(=O)c1cc(-c2cccc(NC(=O)Nc3cccc(Br)c3)c2)on1 | Mycobacteroides chelonae | microbial growth, broth dilution | ATCC35752 | 48 h | MIC | > 64 µg/mL
CCC(=O)N1CCN(c2ccc(-n3c(=O)ccc4cnc5ccc(-c6cnc7ccccc7c6)cc5c43)cc2C(F)(F)F)CC1 | Plasmodium berghei | parasite growth, luciferase | human | liver stage | IC50 | 0.41 µM
O=c1c2ccccc2nc(/C=C/c2ccc(F)cc2)n1-c1cccc([N+](=O)[O-])c1 | Enterococcus faecium | microbial growth, broth dilution | NCTC7171 | – | MIC | > 128 µg/mL
Cc1cc(Cc2ccccc2)n(O)c(=O)c1 | Candida albicans | microbial growth | ATCC90028 | – | MIC80 | 1.2 µM (≈ 0.258 µg/mL)
c1ccc2c(c1)CCc1ccccc1C2OCCN1CCNCC1 | Trypanosoma brucei | parasite growth | – | – | EC50 | 9.32 µM
O=c1c2ccccc2nc(/C=C/c2ccccc2)n1-c1cccc(O)c1 | Enterococcus faecium | microbial growth, broth dilution | NCTC7171 | – | MIC | 32 µg/mL (≈ 94 µM)
COC(=O)c1cc(-c2cccc(NC(=S)Nc3ccc(C)cc3)c2)on1 | Mycobacteroides chelonae | microbial growth, broth dilution | ATCC35752 | 48 h | MIC | > 64 µg/mL
CCCCCOc1ccc(-c2cc(-c3ccc(C(=O)N[C@H]4C[C@@H](O)[C@@H](O)NC(=O)[C@@H]5[C@@H](O)[C@@H](C)CN5C(=O)[C@H]([C@H](O)CC(N)=O)NC(=O)[C@H]([C@H](O)[C@@H](O)c5ccc(O)c(OS(=O)(=O)O)c5)NC(=O)[C@@H]5C[C@@H](O)CN5C(=O)[C@H]([C@@H](C)O)NC4=O)cc3)no2)cc1 | Candida albicans | biofilm formation | – | 16 µg/mL | inhibition | 47%
Nc1ccc(/C=C/c2nc3ccccc3c(=O)n2-c2cccc(O)c2)cc1 | Enterococcus faecium | microbial growth, broth dilution | NCTC7171 | – | MIC | > 128 µg/mL
COC(=O)c1cc(-c2cccc(NC(=S)Nc3ccc(C#N)cc3)c2)on1 | Mycobacteroides chelonae | microbial growth, broth dilution | ATCC35752 | 48 h | MIC | 64 µg/mL (≈ 169 µM)
O=c1c2ccccc2nc(/C=C/c2cccc(F)c2)n1-c1cccc(O)c1 | Enterococcus faecium | microbial growth, broth dilution | NCTC7171 | – | MIC | 32 µg/mL (≈ 89.3 µM)
COc1cccc(Cc2cc(C)cc(=O)n2O)c1 | Candida albicans | microbial growth | ATCC90028 | – | MIC80 | 2.3 µM (≈ 0.564 µg/mL)
Cl.O[C@]12C=C(c3nccc4c3[nH]c3ccccc34)[C@@H]3CCN(CCCC/C=C\CC1)C[C@@]31C[C@@H]3/C=C\CCCCN3[C@H]12 | Mycobacterium intracellulare | microbial growth, resazurin | ATCC23068 | – | IC50 | 0.12 µg/mL
O=c1c2ccccc2nc(/C=C/c2ccc(F)cc2)n1-c1cccc(O)c1 | Enterococcus faecium | microbial growth, broth dilution | NCTC7171 | – | MIC | 128 µg/mL (≈ 357 µM)
COC(=O)c1cc(-c2cccc(NC(=S)Nc3ccccc3)c2)on1 | Mycobacteroides chelonae | microbial growth, broth dilution | ATCC35752 | 48 h | MIC | > 64 µg/mL
O=C(N/N=C/c1ccc(O)c(O)c1)c1cc2ccccc2cc1O | Murine coronavirus | viral replication | – | – | IC50 | 6 µM
N#Cc1ccc(/C=C/c2nc3ccccc3c(=O)n2-c2cc[nH]n2)cc1 | Enterococcus faecium | microbial growth, broth dilution | NCTC7171 | – | MIC | > 128 µg/mL
CCOC(=O)c1cc(-c2cccc(NC(=O)Nc3ccc(Cl)c(Cl)c3)c2)on1 | Mycobacteroides chelonae | microbial growth, broth dilution | ATCC35752 | 48 h | MIC | > 64 µg/mL
CC(=O)Oc1cccc2c1[nH]c1c(C3=C[C@@]4(OC(C)=O)CC/C=C\CCCCN5CC[C@@H]3[C@]3(C[C@@H]6/C=C\CCCCN6[C@H]34)C5)nccc12 | Mycobacterium intracellulare | microbial killing | – | – | MBC | > 20 µg/mL
COC(=O)c1cc(-c2cccc(NC(=O)Nc3ccc(F)c(F)c3)c2)on1 | Mycobacteroides chelonae | microbial growth, broth dilution | ATCC35752 | 48 h | MIC | > 64 µg/mL
O=C(O)CSc1ncnc2cc(-c3cc4ccccc4s3)sc12 | Murine coronavirus | viral replication | – | 1 µM, 10 h | inhibition | -36%
